Data set [1] is described as follows: Oral bioavailability in Sprague-Dawley rat at 10 mg/kg dosed as aqueous suspension of Labrafil M 1944CS/DMAC/polysorbate 80, 85:10:5 (v/v) after 0.25 to 24 hrs by LC/MS/MS analysis. Type of data set: ADME, organism-based. Conditions: in vivo.
A short description of data set [2]: Drug metabolism in bile duct cannulated Sprague-Dawley rat assessed as GSH adduct formation in urine at 20 mg/kg, po after 24 hrs by HPLC/UV/MS analysis. Conditions: in vivo. The arrangement: dose 20 mg/kg, route oral. Type of data set: ADME, organism-based. A digest of the protocol:
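Male Sprague–Dawley bile duct cannulated rats (n = 3) dosed orally at 20 mg/kg in PEG/ethanol 90:10; vehicle-dosed controls (n = 3). Bile and urine pooled over 0–24 h, acetonitrile-precipitated and profiled by HPLC/UV/MS (Hydro-RP column, PDA 200–550 nm, positive-ion full and data-dependent scans).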

Data set [3] in a line: Displacement of [125I]sauvagine from CRF2 receptor in porcine choroid plexus homogenate by binding titration assay. Type of data set: tissue-based, Sus scrofa. The essentials:
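Porcine choroid plexus homogenate; inhibition of [125I]-sauvagine binding measured in a titration format.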
(In general: Displacement assays read how much labelled ligand stays bound in the presence of the test substance.)

The subject of data set [4] is Rattus norvegicus. Kind of data set: Plasma free concentration in Sprague-Dawley rat at 0.56 mg/kg, po after 1 to 3 hrs by LC/MS/MS analysis. Conditions: in vivo. The arrangement: dose 0.56 mg/kg, route oral. Type of data set: ADME, organism-based.
The subject of data set [5] is Rattus norvegicus. Kind of data set: Ex vivo receptor occupancy of CRF1 receptor in Sprague-Dawley rat brain parietal assessed as inhibition of [125I]sauvagine binding at 1 mg/kg, po after 90 mins by autoradiography. Format: functional. Conditions: 1.5 h.
For a further data set, the system named is Liver microsomes. Briefly: Metabolic stability in NADPH-fortified rat liver microsomes assessed as GSH adduct formation at 10 uM after 30 mins by HPLC/UV/MS analysis. Format: ADME, Microsome. Conditions: 0.5 h. The essentials: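 Pooled rat or human liver microsomes 1 mg/mL, 10 μM substrate, 100 mM potassium phosphate pH 7.4, 37 °C, started with NADPH-regenerating system (1.3 mM NADP+, 3.3 mM glucose-6-phosphate, 3.3 mM MgCl2, 0.5 U/mL G6PDH); GSH 5 mM in trapping runs. Sampled 0 and 30 min, acetonitrile quench; abundance as UV peak area (330–340 nm) fraction of all drug-related components by HPLC/UV/MS.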
A general note: Liver microsomes are a subcellular fraction often used to study metabolism.

Data set [6] deals with Rattus norvegicus. Kind of data set: Toxicity in Sprague-Dawley rat at 60 mg/kg after 2 weeks. Type of data set: organism-based. The arrangement: dose 60 mg/kg. Conditions: in vivo, 336 h.
Data set [7] is described as follows: Cmax in Beagle dog at 3 mg/kg, po dosed as aqueous suspension of Labrafil M 1944CS/DMAC/polysorbate 80, 85:10:5 (v/v) after 2 to 4 hrs by LC/MS/MS analysis. The arrangement: dose 3 mg/kg, route oral. Conditions: in vivo. Format: ADME, organism-based, Canis lupus familiaris. A digest of the protocol: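 Fasted male beagle dogs dosed orally at 1 mL/kg: 2 mg/kg as 0.2% polysorbate 80 in 0.5% methylcellulose suspension (n = 4) or 3 mg/kg in Labrafil M 1944CS/DMAC/polysorbate 80 85:10:5 (n = 2). Femoral vein blood 0.25–24 h; plasma by LC/MS/MS.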

The test system of data set [8] is Rattus norvegicus. Briefly: Anxiolytic activity in Sprague-Dawley rat assessed as decrease in exit latency at 3 mg/kg, po after 60 mins by defensive withdrawal test relative to control. Type of data set: functional. The arrangement: scale not given: the % may be the effect or the level left. The essentials:
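Rats placed in a darkened chamber within an open illuminated field; time to emerge measured 60 min after oral dosing (0.56–3 mg/kg), n = 8; percent decrease in exit latency versus vehicle-treated animals, p < 0.05 significance.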

A short description of data set [9]: AUC in Sprague-Dawley rat at 10 mg/kg, po dosed as aqueous suspension of 1% polysorbate 80 in 0.5% methylcellulose after 0.25 to 24 hrs by LC/MS/MS analysis. The arrangement: time upper 24 hr, time lower 0.25 hr, dose 10 mg/kg, route oral. Type of data set: ADME, organism-based. Conditions: in vivo.
Data set [10] relates to Rattus norvegicus. Kind of data set: Neurotoxicity in Sprague-Dawley rat assessed as alteration of motor coordination up to 60 mg/kg by rotarod test. The arrangement: dose 60 mg/kg. Format: toxicity, organism-based. Conditions: in vivo. (In the rotarod test animals must keep their balance on a rotating rod.)
Data set [11] in a line: Solubility in simulated intestinal fluid. Format: physicochemical. The essentials: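 Solubility measured in simulated gastric fluid and in simulated intestinal fluid (fed state).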
Data set [12] concerns Rattus norvegicus. Briefly: Total plasma concentration in Sprague-Dawley rat at 3 mg/kg, po after 1 to 3 hrs by LC/MS/MS analysis. The arrangement: dose 3 mg/kg, route oral. Conditions: in vivo. Format: ADME, organism-based.

We go through one compound from ChEMBL document CHEMBL1154735, “A strategy to minimize reactive metabolite formation: discovery of (S)-4-(1-cyclopropyl-2-methoxyethyl)-6-[6-(difluoromethoxy)-2,5-dimethylpyridin-3-ylamino]-5-oxo-4,5-dihydropyrazine-2-carbonitrile as a potent, orally bioavailable corticotropin-releasing factor-1 receptor antagonist” (J Med Chem, 2009).

What is called bioavailability is dose-corrected exposure relative to a reference, in per cent. The term IC50 denotes the concentration at which inhibition is half-maximal. Broadly, the inhibition in vivo is the share of the control response that was lost under treatment. By Cmax is commonly meant the peak of the concentration-time curve. What is called AUC is the area under the concentration-time curve, a measure of exposure. The solubility is the concentration that dissolves in the medium under given conditions.

In brackets after ≈: the same amount, converted by molar mass. Bounds are passed on as bounds.

For the compound `COC[C@H](C1CC1)n1cc(C#N)nc(Nc2cc(C)c(OC(F)F)nc2C)c1=O`, in [1], the bioavailability was 66%. For the same compound, the Activity was 0.1% in data set [2]; 3% with Liver microsomes; “Non-toxic” in the data set on Rattus norvegicus [6]; 56% in the data set on Rattus norvegicus [8]; “Non-toxic” in the data set with Rattus norvegicus [10]. Besides, in [3], the IC50 was greater than 10 µM. Besides, the “Cp(f)” value with Rattus norvegicus [4] was determined as 0.84 nM. The inhibition in vivo at 1 mg/kg in the data set with Rattus norvegicus [5] was determined as 43%. The compound also showed a Cmax in data set [7] of 1400 nM. The compound also showed an AUC in [9] of 4.1 µM·h. This compound also displayed a solubility in [11] of 7.4 µg/mL (≈ 18.3 µM). Further, the concentration in the data set with Rattus norvegicus [12] was found to be 140 nM.
